Results: PMC7239729 (Pharmacology, biochemistry, and behavior, 2020)
Several values for one entry are separate records, joined by “and”; a condition that tells them apart may be missing. Equal values may be shown once. Read-outs that look alike come from different tables or passages of the source.

How the values were obtained:
hCB2 receptor [1] = target: T1, hCB2 receptor (Homo sapiens, UniProt P34972); experiment: inhibition of forskolin-stimulated cAMP production; type: cell-based; conditions: for CP55,940 more potent than the compound: hCB2, cAMP
T1 sequence (P34972 whole entry): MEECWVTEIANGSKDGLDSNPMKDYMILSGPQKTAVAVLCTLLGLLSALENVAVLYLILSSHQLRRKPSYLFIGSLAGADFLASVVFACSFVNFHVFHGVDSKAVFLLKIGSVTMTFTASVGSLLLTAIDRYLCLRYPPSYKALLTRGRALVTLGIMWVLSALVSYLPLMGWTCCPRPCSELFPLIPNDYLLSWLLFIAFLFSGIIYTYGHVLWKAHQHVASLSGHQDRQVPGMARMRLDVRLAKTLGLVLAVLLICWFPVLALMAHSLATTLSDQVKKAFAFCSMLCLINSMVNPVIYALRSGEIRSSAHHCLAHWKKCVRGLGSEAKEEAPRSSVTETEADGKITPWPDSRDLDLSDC

[2] = test system: mice trained to discriminate THC (5.6 mg/kg, i.p.) from vehicle; experiment: THC drug discrimination in mice; type: in vivo, mouse; conditions: for ED50: Mus musculus; for substitution for THC / effect on response rates compared to vehicle: i.p.; for substitution for THC: EG-018 10 – 100 mg/kg, full substitution ≥ 80% drug-aperture responding; for effect on response rates compared to vehicle: substitution tests
male ICR mice = experiment: cannabinoid tetrad in mice; type: in vivo, mouse
mice = conditions: ref Wiley et al., 2015, cited from earlier work
[3] = same dosing procedure; ref Kevin et al., 2017b; cited from earlier work
hCB2 receptor [4] = target: T1, hCB2 receptor; experiment: agonist-stimulated [35S]GTPγS binding, hCB2 HEK293 membranes; type: biochemical; conditions: for CP55,940 more potent than the compound: hCB2, [35S]GTPγS; for CP55,940 greater efficacy than the compound: hCB2, [35S]GTPγS Emax
CB1 = conditions: read-out: affinity; ref Wiley et al., 2015; cited from earlier work
[5] = target: human CB1 (hCB1) receptor (Homo sapiens, UniProt P21554); type: binding; conditions: at both receptors (hCB1 and hCB2)
Sequence of human CB1 (hCB1) receptor (P21554 whole entry): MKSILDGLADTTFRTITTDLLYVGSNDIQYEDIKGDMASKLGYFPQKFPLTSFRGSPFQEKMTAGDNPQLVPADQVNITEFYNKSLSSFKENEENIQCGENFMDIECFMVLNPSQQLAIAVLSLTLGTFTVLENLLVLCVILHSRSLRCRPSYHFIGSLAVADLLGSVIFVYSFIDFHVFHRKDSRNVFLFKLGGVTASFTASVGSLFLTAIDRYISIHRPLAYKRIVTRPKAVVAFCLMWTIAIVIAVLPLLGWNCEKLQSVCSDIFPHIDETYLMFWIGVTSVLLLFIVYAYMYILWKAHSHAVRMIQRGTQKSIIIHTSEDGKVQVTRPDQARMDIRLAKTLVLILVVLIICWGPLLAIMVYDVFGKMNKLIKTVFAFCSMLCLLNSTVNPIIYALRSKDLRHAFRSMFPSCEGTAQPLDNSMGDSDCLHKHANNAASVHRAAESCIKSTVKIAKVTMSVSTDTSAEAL

[6] = target: human CB2 (hCB2) receptor (Homo sapiens, UniProt P34972); experiment: [3H]CP55,940 competition binding, hCB2 HEK293 membranes
Sequence of human CB2 (hCB2) receptor (P34972 whole entry): as the sequence (P34972 whole entry) above

hCB1 receptor [7] = target: T2, hCB1 receptor (Homo sapiens, UniProt P21554); experiment: biochemical; type: biochemical
T2 sequence (P21554 whole entry): as the sequence (P21554 whole entry) above

hCB1 receptor [8] = target: T2, hCB1 receptor; experiment: cell-based; type: cell-based
[9] = rat liver microsome incubation; type: in vitro ADME
How it was run: (§1)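 Pooled liver microsomes (rat: IGS Sprague-Dawley; human: pooled) at 1 mg protein/mL final with 1 mM NADPH in 50 mM potassium phosphate, pH 7.4, 3 mM MgCl2. Mix preincubated 5 min at 37 °C, then test compound added to 1 μM. Triplicate incubations at 37 °C. Samples at 0, 5, 10, 30 and 60 min quenched in acetonitrile, then extracted with acetonitrile (3:1) and analysed by LC-MS/MS.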

[10] = human liver microsome incubation; type: in vitro ADME
How it was run: as §1

[11] = rat plasma pharmacokinetics; type: in vivo
How it was run: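 Four 49-day-old male Long-Evans rats with jugular vein catheters, housed singly in metabolite cages. Test compound given i.p. at 3 mg/kg (3 mg/mL in 7.8% polysorbate 80/92.2% saline). Blood drawn 0.25 h before dosing and 0.25, 0.5, 1, 2, 4, 8 and 24 h after, into chilled K3EDTA. Plasma separated at 4 °C, extracted with acetonitrile (3:1) and analysed by LC-MS/MS.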

[12] = metabolite analysis in mouse urine; type: in vivo; conditions: mice, 30 mg/kg i.p., pooled 24 h urine, LC-MS
hCB1 receptors = conditions: ref Wouters et al., 2019; cited from earlier work
[13] = HEK293, read-out: % of CP55,940 Emax
[14] = i.p., 30 min, THC 3, 10 or 56 mg/kg, EG-018 1-100 mg/kg
[15] = i.p., THC 3, 10 or 56 mg/kg, EG-018 1-100 mg/kg
[16] = rimonabant 3 mg/kg i.v. 10 min before EG-018 56 mg/kg i.v.
[17] = Sprague-Dawley, rat, pooled rat liver microsomes, pH 7.4
[18] = human, pooled human liver microsomes, pH 7.4
[19] = male, Long-Evans, rat, plasma, ip, 3 mg/kg

In the case of CCCCCc1cc(O)c2c(c1)OC(C)(C)[C@@H]1CCC(C)=C[C@@H]21 [THC, delta-9-tetrahydrocannabinol], the Emax (hCB2 receptor [1]; [13]) is reported as 45%, the Emax (hCB2 receptor [1]; HEK293, read-out: Emax±SEM) is reported as 27.3 ± 3.68% and the “CP55,940 more potent than the compound” value (hCB2 receptor [1]) is reported as 26 fold. For the same compound, the ED50 ([2]; ip, read-out: ED50, substitution for THC) was 2.2 mg/kg, the ED50 ([2]; ip, read-out: ED50 of THC after EG-018 pretreatment) was 1.2 mg/kg and the ED50 ([2]; read-out: ED50 of THC after vehicle pretreatment) was 1.5 mg/kg. For the same compound, the “substitution for THC” value [2] was “fully substituted for itself”, the “effect on response rates compared to vehicle” value [2] was “Neither THC nor EG-018 significantly affected response rates” and the locomotor activity (male ICR mice; [14]) was “hypomotility”. The “antinociception (tail-flick)” value (male ICR mice; [15]) was “anti-nociception”, the “catalepsy (ring immobility)” value (male ICR mice; [15]) was “catalepsy” and the rectal temperature (male ICR mice; [15]) was “hypothermia”.

For Cc1c(C(=O)NN2CCCCC2)nn(-c2ccc(Cl)cc2Cl)c1-c1ccc(Cl)cc1 [rimonabant, reference compound], the “antagonism of EG-018-induced catalepsy” value (male ICR mice; [16]) was “attenuated catalepsy”, the “antagonism of EG-018-induced hypomotility” value (male ICR mice; [16]) was “did not significantly reduce” and the “antagonism of EG-018-induced hypothermia” value (male ICR mice; [16]) was “did not significantly reduce hypothermia”. The “antagonism of FUBIMINA tetrad effects” value (mice; rimonabant 3 mg/kg i.v. before FUBIMINA 56 mg/kg i.v.) was “reversed”.

In the case of CCCCCn1nc(C(=O)Nc2cccc3ccccc23)c2ccccc21 [MN-18], the Tmax [3] is listed as ~2.5 h.

With CCCCC/C=C\C/C=C\C/C=C\C/C=C\CCCC(=O)NCCO [anandamide] the “CP55,940 more potent than the compound” value (hCB2 receptor [4]) was 200 fold, the “CP55,940 greater efficacy than the compound” value (hCB2 receptor [4]) was 2.5 fold and the Emax (hCB2 receptor [4]; read-out: Emax±SEM) was 49.2 ± 2.25%.

In the case of O=C(c1cccc2ccccc12)c1nc2ccccc2n1CCCCCF [FUBIMINA], the Ki (CB1) is listed as 296 nM, the tetrad effects (mice; 56 mg/kg i.v.) is listed as “produced marked tetrad effects in all four measures” and the tetrad effects (mice; doses up to 100 mg/kg i.p.) is listed as “largely without effect”.

In the case of CCCCCn1c2ccccc2c2cc(C(=O)c3cccc4ccccc34)ccc21 [EG-018, Naphthalen-1-yl(9-pentyl-9H-carbazol-3-yl)methanone], the “lower affinity than CP55,940” value [5] is reported as 10- to 40 fold, the Ki ([6]; Ki (nM), hCB2, HEK293 membranes, [3H]CP55,940) is reported as 8 nM and 7.76 nM and the “greater affinity for hCB2 over hCB1” value ([6]; Ki ratio hCB1/hCB2) is reported as “approximately 3 fold”. The “less potent than CP55,940” value (hCB1 receptor [7]; hCB1, [35S]GTPγS) was “approximately 90 fold”, the “CP55,940 greater efficacy than the compound” value (hCB1 receptor [7]; hCB1, [35S]GTPγS Emax) was 3.5 fold and the “less efficacy than THC” value (hCB1 receptor [7]; hCB1, [35S]GTPγS Emax) was “approximately 2 fold”. For the same compound, the “activity in [35S]GTPγS binding” value (hCB1 receptor [7]; initial studies, ligands not pre-equilibrated prior to addition of [35S]GTPγS (data not shown)) was “appeared to be inactive”, the Emax (hCB1 receptor [7]; read-out: % of CP55,940 Emax) was 28% and the Emax (hCB1 receptor [7]; read-out: Emax±SEM) was 73.9 ± 9.12%. For the same compound, the EC50 (hCB2 receptor [4]) was 11.3 nM, the “CP55,940 more potent than the compound” value (hCB2 receptor [4]) was 12 fold and the “CP55,940 greater efficacy than the compound” value (hCB2 receptor [4]) was 2.5 fold. The Emax (hCB2 receptor [4]; read-out: % of CP55,940 Emax) was 40%, the Emax (hCB2 receptor [4]; read-out: Emax±SEM) was 46.2 ± 2.72% and the Emax (hCB1 receptor [8]; [13]) was 73%. For the same compound, the Emax (hCB1 receptor [8]; HEK293, read-out: Emax±SEM) was 32.9 ± 2.27%, the “CP55,940 more potent than the compound” value (hCB1 receptor [8]; hCB1, cAMP) was 53 fold and the EC50 (hCB2 receptor [1]) was 182 nM. For the same compound, the Emax (hCB2 receptor [1]; [13]) was 48%, the Emax (hCB2 receptor [1]; HEK293, read-out: Emax±SEM) was 28.1 ± 6.14% and the “CP55,940 more potent than the compound” value (hCB2 receptor [1]) was 114 fold. The “substitution for THC” value [2] was “did not substitute for THC at any dose”, the “effect on response rates compared to vehicle” value [2] was “Neither THC nor EG-018 significantly affected response rates” and the “antinociception (tail-flick)” value (male ICR mice; 56 mg/kg i.v.) was “did not significantly elicit antinociceptive behavior”. The “catalepsy (ring immobility)” value (male ICR mice; 56 mg/kg i.v.) was “catalepsy”, the rectal temperature (male ICR mice; 56 mg/kg i.v.) was “hypothermia” and the locomotor activity (male ICR mice; 56 mg/kg i.v., 5 min) was “hypomotility”. For the same compound, the locomotor activity (male ICR mice; [14]) was “did not produce significant effects in any of the four assays”, the “antinociception (tail-flick)” value (male ICR mice; [15]) was “did not produce significant effects in any of the four assays” and the “catalepsy (ring immobility)” value (male ICR mice; [15]) was “did not produce significant effects in any of the four assays”. The rectal temperature (male ICR mice; [15]) was “did not produce significant effects in any of the four assays”, the half-life at 1 μM [9, 17] was 4.29 min and the microsomal CLint at 1 μM [9, 17] was 160 µL/min/mg. The “CLH (mL/min/kg body wt.)” value ([9]; rat liver microsomes, estimated hepatic clearance) was 46.39 mL/min/kg body wt, the “CLint (mL/min/kg body wt.)” value ([9]; rat liver microsomes, estimated intrinsic clearance) was 290.77 mL/min/kg body wt and the ER ([9]; rat liver microsomes, extraction ratio) was 0.84. The “CLH (mL/min/kg body wt.)” value ([10]; human liver microsomes, estimated hepatic clearance) was 19.03 mL/min/kg body wt, the “CLint (mL/min/kg body wt.)” value ([10]; human liver microsomes, estimated intrinsic clearance) was 393.09 mL/min/kg body wt and the ER ([10]; human liver microsomes, extraction ratio) was 0.95. It also gave a half-life at 1 μM [10, 18] of 2.04 min, a microsomal CLint at 1 μM [10, 18] of 340 µL/min/mg and an AUC(0-inf) [11, 19] of 168 ng·h/mL. The AUC(0-t) [11, 19] was 154 ng·h/mL, the Cmax [11, 19] was 26 ng/mL and the Tmax [11, 19] was 2 h. For the same compound, the half-life ([11]; male, Long-Evans, rat, plasma, ip, 3 mg/kg, Half life (h), rat plasma, 3 mg/kg i.p.) was 2.5 h, the “CL/F (mL/min/kg body wt.)” value ([11]; rat plasma, 3 mg/kg i.p., observed apparent clearance) was 520.93 mL/min/kg body wt and the “Half life” value ([11]; rat plasma, 3 mg/kg i.p., 3 mg/kg) was 2.53 h. For the same compound, the “parent compound or metabolites in urine” value [12] was “No intact parent compound or metabolites were identified” and the “greater potency for mini-Gαi over beta arrestin-2” value (hCB1 receptors) was 26 fold.

For CCCCCn1cc(C(=O)Nc2cccc3ccccc23)c2ccccc21 [NNEI], the Tmax [3] is given as “approximately 0.5 hours”.

In the case of CCCCCCC(C)(C)c1ccc([C@@H]2C[C@H](O)CC[C@H]2CCCO)c(O)c1 [CP55,940, reference compound], the “greater potency for mini-Gαi over beta arrestin-2” value (hCB1 receptors) is given as “four-fold shift in potency”.
